NALP1 inh = NALP1 inflammasome inhibitors in reconstituted yeast, colorimetric, S. cerevisiae, triplicate retest | S. cerevisiae NALP1/ASC/caspase-1 growth, X-gal OD620, 72 h | inhibition, % at 10 µM | 0.61% of 280,000 active | AID 2071, 2009; in the data active = inhibition mostly above about 24%, no sharp cut-off; inactive = mostly below about 32%
VIM-2 inhibitor = VIM-2 metallo-beta-lactamase inhibitors, primary screen, biochemical, epi-absorbance readout, Pseudomonas aeruginosa enzyme; inhibition, % at 5.6 µM; purified VIM-2, nitrocefin hydrolysis, epi-absorbance fluorescence; 0.89% of 290,000 active;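 active = inhibition above the mean of all tested compounds plus 3 SD, cutoff set per screening run, cut at about 7.5% in these data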;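 note: red hydrolysis product quenches plate fluorescence so inhibitors raise well fluorescence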
FID counter = compounds displacing fluorescent DNA intercalator, primary screen, artefact control for HCV NS3 helicase inhibitor project, biochemical, FID fluorescence | inhibition, % at 7.9 µM | DNA fluorescent intercalator displacement | 0.17% of 290,000 active; in the data active = inhibition above about 37%;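 note: higher means more ethidium bromide displaced from hairpin DNA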
IMP-1 inh = IMP-1 metallo-beta-lactamase inhibitors, primary screen, biochemical, epi-absorbance readout, Pseudomonas aeruginosa enzyme. inhibition, % at 5.6 µM. purified IMP-1, nitrocefin hydrolysis, epi-absorbance fluorescence. 0.45% of 290,000 active. AID 1556, 2009. metallo-beta-lactamase IMP-1 (Pseudomonas aeruginosa);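 active = inhibition above the mean plus 3 SD of all compounds in the same screening run, cut at about 4.5% in these data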
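Test system: recombinant IMP-1 enzyme, purified / Medium: HEPES buffer pH 7.1 with ZnSO4 and Brij 35 / Doses: single dose, 5.6 µM / Times: 25 °C, 15 min preincubation, 25 min reaction / Detection: Epi-absorbance via hydrolysed-nitrocefin quenching of white-plate fluorescence, 480/530 nm, EDTA stop / Evaluation: percent inhibition from optical density relative to buffer-blank wells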
UBC9 SUMO inh = inhibitors of in vitro SUMOylation cascade, primary screen, biochemical, HTRF, uHTS. inhibition, % at 35 µM. HTRF SUMOylation assay, SAE1/SAE2 + UBC9. SUMO-conjugating enzyme UBC9 (Homo sapiens), P63279. 0.36% of 290,000 active. AID 2006, 2009; in the data active = inhibition above about 50%, passing the limit was not always enough
Target sequence (P63279 whole entry, looked up): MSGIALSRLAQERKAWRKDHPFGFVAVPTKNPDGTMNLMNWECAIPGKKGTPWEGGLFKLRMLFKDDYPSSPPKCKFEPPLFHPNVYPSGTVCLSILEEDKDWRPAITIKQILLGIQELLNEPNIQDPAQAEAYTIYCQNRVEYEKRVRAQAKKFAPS
Mot1-301 SUMO = yeast Mot1-301 growth rescue at high temperature, primary screen, SUMOylation pathway inhibitor project, S. cerevisiae, ATP luminescence, 38.5C | growth rescue, % at 18.8 µM | S. cerevisiae Mot1-301 growth rescue; percent above DMSO median, 100 means doubled | AID 2716, 2010 | 1% of 320,000 active;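 active = every valid replicate shows activation above 250% relative to neutral control wells; inactive = the rest, any valid replicate at or below 250%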
Of the large screens only hits and unclear results are named; the others gave an inactive call; ! = not confirmed by another sample. This is a sample that favours compounds with a hit; in the whole collection about 2.9% have one here.

Cc1[nH]c2ccccc2c1C(=O)CSC(=S)N1CCN(C)CC1	VIM-2 inhibitor 12
Cc1ccc(C(=O)N/C(=C\c2ccc(-c3cccc([N+](=O)[O-])c3)o2)C(=O)NCCCN2CCOCC2)cc1	FID counter 43.5
CCNCc1cc([N+](=O)[O-])ccc1OCC	none
O=[N+]([O-])c1ccc(-c2csc(NN=C3CCCC3)n2)cc1	none
COc1ccc(N(C(=O)c2ccco2)C(C(=O)NC2CCCC2)c2ccccc2)cc1 (stereo not drawn)	none
COc1cccc(CCNC(=O)c2ccc(OC)c(OC3CCN(C(C)C)CC3)c2)c1	none
O=C(O)CN1C(=O)C(=O)N(Cc2cccc(F)c2)C1=O	none
O=C(/C=C/c1ccc(Br)o1)OCc1ccccc1	Mot1-301 SUMO 305
COc1ccccc1Nc1nc(NCCO)c2ccccc2n1	none (no result: Mot1-301 SUMO)
O=C(c1ccc(SCc2cccc(Br)c2)c([N+](=O)[O-])c1)N1CCN(c2ccccn2)CC1	none
C/C(=N\O)c1noc(C)c1C(=O)Nc1nccs1	VIM-2 inhibitor 12
CCCCNC(=O)c1oc2ccc(S(=O)(=O)N3CCCC3)cc2c1C	IMP-1 inh 5.9
COC(=O)c1ccccc1NC1=C/C(=N\S(=O)(=O)c2cccs2)c2ccccc2C1=O	IMP-1 inh 5.0
COCCCN1CC(=O)N2C(c3ccc(OC)c(OC)c3)c3[nH]c4ccccc4c3C[C@H]2C1=O (stereo partly drawn)	Mot1-301 SUMO 305.2
CC1=C(C(N)=O)C(c2cccnc2)n2nc(SCc3ccccc3Cl)nc2N1 (stereo not drawn)	none
O=C(O)Cc1sc(NC2CCCCC2)nc1-c1ccc(Cl)cc1	IMP-1 inh 5.3
CCN(CC)CCNS(=O)(=O)c1ccc2c3c(cccc13)C(=O)N2	UBC9 SUMO inh 58
CCC(CNc1cc(OC)cc2cccnc12)NC1CCCCC1 (stereo not drawn)	UBC9 SUMO inh 102
C[C@H]1CNC(=O)C(=O)N1C[C@H](Cc1ccc(O)cc1)NC(=O)CC12CC3CC(CC(C3)C1)C2	IMP-1 inh 8.4
COc1ccc(CNCC(O)(c2ccccc2)c2ccc(Cl)cc2)cc1 (stereo not drawn)	NALP1 inh 56.8
OC(CNCCc1ccc(C(F)(F)F)cc1)COc1ccc2ccccc2c1 (stereo not drawn)	NALP1 inh 96
O=c1c2ccccc2nc(/C=C/c2cccnc2)n1Cc1ccccc1	UBC9 SUMO inh 82 (no result: Mot1-301 SUMO)
CCCCCCC(=O)Nc1nc(C)c(-c2csc(Nc3cc(Cl)ccc3C)n2)s1	IMP-1 inh 19.0
Fc1ccc(COc2ccccc2CNCc2ccncc2)cc1	none
O=c1[nH][nH]c(-c2ccccc2O)c1C(C[N+](=O)[O-])c1ccc(Br)cc1 (stereo not drawn)	NALP1 inh 102
CC(=O)c1cc(N2CCOCC2)ccc1[N+](=O)[O-]	none (no result: Mot1-301 SUMO)
C=CCNc1nc(-c2ccc(O)c(C(N)=O)c2)cs1	none
CCOC(=O)C1(Cc2ccccc2Cl)CCN(C(=O)c2cnccn2)CC1	none
CCCCNS(=O)(=O)c1cccc(S(=O)(=O)N2CCCC2)c1	Mot1-301 SUMO 302.5
CC(C)=CCOc1ccc([C@@H]2COc3c(ccc4c3C=CC(C)(C)O4)C2)c(O)c1	none (no result: NALP1 inh, VIM-2 inhibitor, FID counter, IMP-1 inh, UBC9 SUMO inh)
CC(=O)Nc1ccc(NC(=O)CCCSc2nc3ccccc3[nH]2)cc1	IMP-1 inh 7.8 (no result: NALP1 inh)
CC1(C(=O)OCC(=O)NCCNC(=O)COC(=O)C2(C)CC2(Cl)Cl)CC1(Cl)Cl (stereo not drawn)	none
CCN1CCN(C(=O)C2CCN(c3nnc(-n4c(C)ccc4C)s3)CC2)CC1	none
CC(C(O)c1ccc(O)cc1)N1CCC(Cc2ccccc2)CC1 (stereo not drawn)	Mot1-301 SUMO 333!
CC(C)c1ccc(N(CC(=O)N2CCOCC2)S(C)(=O)=O)cc1	none
COc1ccccc1C(=O)NCC(=O)NC(C)CCc1ccccc1 (stereo not drawn)	Mot1-301 SUMO 339.6
Cc1cc(OCC(=O)Nc2ccc(CCO)cc2)c2c(C)c(C)c(=O)oc2c1	none
O=C(N/N=C1\C/C(=N\NC(=O)c2ccncc2)c2ccccc21)c1ccncc1	UBC9 SUMO inh 52.1 (no result: Mot1-301 SUMO)
COc1ccc2[nH]c(C)cc(=O)c2c1	none
CCn1c(N2CCN(S(=O)(=O)c3ccccc3C(F)(F)F)CC2)nc2ccccc21	IMP-1 inh 7.2
Cc1ccc2c(Cl)c(C)c(N3CCCCC3)nc2n1	NALP1 inh 46
CCOc1ccccc1NC(=O)CCS(=O)(=O)c1ccc(OC)cc1	none
CC(c1nnc(SCC(=O)Nc2cccnc2Cl)n1-c1ccccc1)N(C)C (stereo not drawn)	none
CC(C)c1nc2sc3c(=S)nc[nH]c3c2c2c1CCC2	IMP-1 inh 4.5
O=C(CSc1nnc(Cn2nnc(-c3ccccc3)n2)n1-c1ccccc1)Nc1ccc(F)cc1	none
C=CCN1C(=O)c2ccccc2Sc2ccc(C(=O)NCC(OC)OC)cc21	none
CN1C(N)=NC(=O)/C1=C\c1ccc(Br)cc1	none
CCCCn1c2ccc(F)cc2c2nnc(SCCN3CCOCC3)nc21	none
COC(=O)c1ccc2c(CCO)c[nH]c2c1	none
COc1cc(C2NCCc3c2[nH]c2ccccc32)ccc1OC(C)C (stereo not drawn)	FID counter 37.0
CCCCc1n[nH]c(=S)n1Cc1ccccc1	none
CCn1c(SCc2nc3sc(C(=O)O)c(C)c3c(=O)[nH]2)nc2ccccc21	UBC9 SUMO inh 55
COc1ccc(CNC(=O)Cn2c(=O)oc3ccccc32)cc1OC	NALP1 inh 43.1
O=C(CN(Cc1cccs1)C(=O)CN1C(=O)COc2ccccc21)NCc1ccco1	IMP-1 inh 5.4
O=CC1=C(c2ccccc2)Oc2ccccc2O1	NALP1 inh 52
COc1cccc2c1C(=O)C=C(C)C2=O	NALP1 inh 96.1
Cc1ccc(Nc2cc(C)nc3nc(C)nn23)cc1	none
Cc1ccccc1NS(=O)(=O)c1ccc(OCC(=O)NCc2cccnc2)cc1	Mot1-301 SUMO 385
COc1ccc2c(/C=C/c3cc[n+](C)cc3)c[nH]c2c1	none
Cc1cnn(Cc2cccnc2)c1N	none (no result: NALP1 inh)
O=C(/C=C/c1c(Cl)nc2ccccn12)Nc1ccc(F)cc1	none
Cc1ccc(C(=O)N2CCN(S(=O)(=O)c3ccccc3)CC2)s1	none (no result: NALP1 inh, VIM-2 inhibitor, FID counter, IMP-1 inh, UBC9 SUMO inh)
O=C1OC(/C(=C\Nc2ccc(F)cc2F)[N+](=O)[O-])c2ccccc21 (stereo not drawn)	Mot1-301 SUMO 304
N#CCC(=O)N/N=C/c1cn(Cc2cccc3ccccc23)c2ccccc12	NALP1 inh 41.3
O=C(COC(=O)c1cc[n+]([O-])cc1)Nc1cc([N+](=O)[O-])ccc1Cl	none (no result: NALP1 inh, VIM-2 inhibitor, FID counter, IMP-1 inh, UBC9 SUMO inh)
